Here are results for one molecule from ChEMBL document CHEMBL2150901, “Synthesis and biological activity of tricyclic cycloalkylimidazo-, pyrimido- and diazepinopurinediones” (Eur J Med Chem, 2011).

Activity calls are given as the source filed them. No cut-off for these calls is given here.

For one data set, the target named is T1, Adenosine receptor A2b (Homo sapiens, UniProt P29275).
T1 sequence (P29275 whole entry): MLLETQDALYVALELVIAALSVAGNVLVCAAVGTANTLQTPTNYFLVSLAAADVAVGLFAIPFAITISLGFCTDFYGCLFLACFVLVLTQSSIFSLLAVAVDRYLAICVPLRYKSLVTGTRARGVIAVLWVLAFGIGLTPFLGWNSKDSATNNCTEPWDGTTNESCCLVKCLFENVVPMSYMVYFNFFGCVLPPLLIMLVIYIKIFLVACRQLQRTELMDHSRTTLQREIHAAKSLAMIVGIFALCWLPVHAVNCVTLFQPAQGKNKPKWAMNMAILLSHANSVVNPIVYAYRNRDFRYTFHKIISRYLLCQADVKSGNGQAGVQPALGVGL
The experiment in a line: Displacement of [3H]PSB-603 from human recombinant adenosine A2B receptor expressed in CHO cells. It counts as cell-based. In outline:
(§1)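 CHO cell membranes expressing the human receptor. Radioligands: A1 [3H]CCPA; A2B [3H]ZM241385 or [3H]PSB-603; A3 [3H]PSB-11. […] Potent compounds run at 6–7 concentrations spanning 3 orders of magnitude; Ki ± SEM.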
Background: Displacement assays read how much labelled ligand stays bound in the presence of the test substance.

Data set [1] has as its target Adenosine receptor A2a (Rattus norvegicus, UniProt P30543). The data set can be described thus: Displacement of [3H]MSX-2 from adenosine A2A receptor in rat brain striatal membrane. It is filed as cell membranes.
Data set [2] deals with Mus musculus. The experiment in a line: Anticonvulsant activity in F1 albino mouse assessed as protection against maximal electroshock-induced seizures at 300 mg/kg, ip after 0.25 hrs. It is filed as functional, organism-based. Details: dose 300 mg/kg. In outline: (§2)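 Male albino F-1 mice (18–25 g), groups of 1–5 (rotorod 2–8). Compound given ip as a suspension in 0.5% methylcellulose at 30, 100 and 300 mg/kg. Seizures by maximal electroshock or subcutaneous pentylenetetrazole; neurotoxicity by rotorod. Read at 0.5 and 4 h, with some at 0.25, 1 and 2 h. Value is the minimum active dose, with protected (or toxic)/tested animals.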
For orientation: Protection in the maximal electroshock model is a classic sign of anticonvulsant action.

For data set [3], the target named is T2, Adenosine receptor A1 (Homo sapiens, UniProt P30542).
T2 sequence (P30542 whole entry): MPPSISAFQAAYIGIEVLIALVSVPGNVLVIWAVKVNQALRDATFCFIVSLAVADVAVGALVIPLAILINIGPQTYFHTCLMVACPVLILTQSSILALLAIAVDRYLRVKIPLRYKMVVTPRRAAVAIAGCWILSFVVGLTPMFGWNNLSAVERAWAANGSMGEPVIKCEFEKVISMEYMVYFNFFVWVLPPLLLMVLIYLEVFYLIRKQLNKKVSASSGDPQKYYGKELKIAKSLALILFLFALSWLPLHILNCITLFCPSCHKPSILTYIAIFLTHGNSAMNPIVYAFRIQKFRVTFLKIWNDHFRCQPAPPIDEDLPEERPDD
The data set can be described thus: Displacement of [3H]CCPA from human recombinant adenosine A1 receptor expressed in CHO cells. It is filed as cell-based.

The target in data set [4] is Adenosine receptor A2a (Homo sapiens, UniProt P29274). The data set can be described thus: Displacement of [3H]MSX-2 from human recombinant adenosine A2A receptor expressed in CHO cells. It is filed as cell-based.
The target of data set [5] is T3, Adenosine receptor A2b (Homo sapiens) (UniProt P29275).
T3 sequence (whole entry): T1 sequence (P29275 whole entry)
The data set can be described thus: Displacement of [3H]PSB-603 from human recombinant adenosine A2B receptor expressed in CHO cells at 10 uM. It is filed as cell-based. In outline: as §1

The subject of data set [6] is CHO. The data set can be described thus: Selectivity ratio of Ki for human recombinant adenosine A2A receptor expressed in CHO cells to Ki for adenosine A2A receptor in rat brain striatal membrane. It is filed as cell-based. A digest of the protocol: (§3)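 Ki ratios from radioligand competition binding. Rat A1 used brain cortical membranes and rat A2A used brain striatal membranes. Human A1 and A2A used membranes of CHO cells expressing the receptors. A1 radioligand [³H]CCPA; A2A radioligand [³H]MSX-2. Potent compounds were tested at 6–7 concentrations spanning 3 orders of magnitude.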

In data set [7] the test system is Mus musculus. The experiment in a line: Anticonvulsant activity in F1 albino mouse assessed as protection against maximal electroshock-induced seizures at 300 mg/kg, ip after 1 hr. It is filed as functional, organism-based. Details: dose 300 mg/kg. A digest of the protocol: as §2
For data set [8], the system named is CHO. The data set can be described thus: Selectivity ratio of Ki for adenosine A1 receptor in rat brain cortical membrane to Ki for human recombinant adenosine A1 receptor expressed in CHO cells. It is filed as cell-based. In outline: as §3
For data set [9], the system named is Mus musculus. The data set can be described thus: Anticonvulsant activity in F1 albino mouse assessed as protection against subcutaneous pentylenetetrazole-induced seizures at 300 mg/kg, ip after 0.25 hrs. It counts as functional, organism-based. Details: dose 300 mg/kg. A digest of the protocol:
as §2

The test system of data set [10] is Mus musculus. The data set can be described thus: Anticonvulsant activity in F1 albino mouse assessed as protection against subcutaneous pentylenetetrazole-induced seizures at 100 mg/kg, ip after 0.5 hrs. It is filed as functional, organism-based. Also noted: dose 100 mg/kg. In outline: as §2
For the next data set, the species on record is Rattus norvegicus. The experiment in a line: Selectivity ratio of Ki for adenosine A1 receptor in rat brain cortical membrane to Ki for adenosine A2A receptor in rat brain striatal membrane. It is filed as cell membranes. A digest of the protocol:
as §3

Data set [11] deals with Mus musculus. The data set can be described thus: Neurotoxicity in F1 albino mouse assessed as minimal motor impairment at 300 mg/kg, ip after 4 hrs by rotorod test. It is filed as toxicity, organism-based. Also noted: dose 300 mg/kg, route intraperitoneal. The conditions noted are these: in vivo. A digest of the protocol: as §2
(The rotarod test checks motor coordination on a turning rod.)

The target in data set [12] is T4, Adenosine receptor A3 (Homo sapiens) (UniProt P0DMS8).
T4 sequence (whole entry): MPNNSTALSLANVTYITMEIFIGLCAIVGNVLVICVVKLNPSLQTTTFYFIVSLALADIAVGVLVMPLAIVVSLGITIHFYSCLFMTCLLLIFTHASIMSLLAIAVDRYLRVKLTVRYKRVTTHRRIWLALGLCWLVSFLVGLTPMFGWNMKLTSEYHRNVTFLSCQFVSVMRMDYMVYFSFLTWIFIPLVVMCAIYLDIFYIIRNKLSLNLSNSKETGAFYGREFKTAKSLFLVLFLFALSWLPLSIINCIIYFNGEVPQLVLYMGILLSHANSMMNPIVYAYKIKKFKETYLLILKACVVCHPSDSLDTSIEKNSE
The data set can be described thus: Displacement of [3H]PSB-11 from human recombinant adenosine A3 receptor expressed in CHO cells at 10 uM. It counts as cell-based. A digest of the protocol: as §1

Data set [13] relates to Mus musculus. The experiment in a line: Neurotoxicity in F1 albino mouse assessed as minimal motor impairment at 300 mg/kg, ip after 0.5 hrs by rotorod test. As to conditions: in vivo. It counts as toxicity, organism-based. Details: dose 300 mg/kg, route intraperitoneal. A digest of the protocol: as §2
The test system of data set [14] is Mus musculus. The experiment in a line: Neurotoxicity in F1 albino mouse assessed as minimal motor impairment at 300 mg/kg, ip after 1 hr by rotorod test. It counts as toxicity, organism-based. Also noted: dose 300 mg/kg, route intraperitoneal. The conditions noted are these: in vivo. In outline: as §2
Data set [15] deals with T5, Adenosine receptor A1 (Rattus norvegicus, UniProt P25099).
T5 sequence (P25099 whole entry): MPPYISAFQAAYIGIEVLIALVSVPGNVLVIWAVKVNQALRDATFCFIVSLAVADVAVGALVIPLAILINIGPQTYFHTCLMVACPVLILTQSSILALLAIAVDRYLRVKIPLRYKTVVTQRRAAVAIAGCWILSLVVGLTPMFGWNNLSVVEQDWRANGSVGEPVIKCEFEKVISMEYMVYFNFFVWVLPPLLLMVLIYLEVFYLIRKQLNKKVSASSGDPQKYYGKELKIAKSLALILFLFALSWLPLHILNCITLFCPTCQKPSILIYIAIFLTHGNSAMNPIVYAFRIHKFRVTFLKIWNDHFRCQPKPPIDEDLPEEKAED
The experiment in a line: Displacement of [3H]CCPA from adenosine A1 receptor in rat brain cortical membrane. It is filed as cell membranes.

In data set [16] the test system is Mus musculus. The data set can be described thus: Anticonvulsant activity in F1 albino mouse assessed as protection against subcutaneous pentylenetetrazole-induced seizures at 300 mg/kg, ip after 4 hrs. Also noted: dose 300 mg/kg. It is filed as functional, organism-based. In outline: as §2
In data set [17] the test system is Mus musculus. The experiment in a line: Neurotoxicity in F1 albino mouse assessed as minimal motor impairment at 300 mg/kg, ip after 0.25 hrs by rotorod test. It is filed as toxicity, organism-based. Also noted: dose 300 mg/kg, route intraperitoneal. As to conditions: in vivo. A digest of the protocol:
as §2

Data set [18] relates to Mus musculus. The experiment in a line: Anticonvulsant activity in F1 albino mouse assessed as protection against maximal electroshock-induced seizures at 300 mg/kg, ip after 0.5 hrs. It is filed as functional, organism-based. Details: dose 300 mg/kg. In outline:
as §2

Another data set has as its target T6, Adenosine receptor A3 (Homo sapiens, UniProt P0DMS8).
T6 sequence (P0DMS8 whole entry): T4 sequence (whole entry)
The data set can be described thus: Displacement of [3H]PSB-11 from human recombinant adenosine A3 receptor expressed in CHO cells. It is filed as cell-based.

The test system of data set [19] is Mus musculus. The data set can be described thus: Anticonvulsant activity in F1 albino mouse assessed as protection against subcutaneous pentylenetetrazole-induced seizures at 300 mg/kg, ip after 1 hr. It counts as functional, organism-based. Also noted: dose 300 mg/kg. In outline: as §2
Data set [20] relates to Mus musculus. The data set can be described thus: Anticonvulsant activity in F1 albino mouse assessed as protection against maximal electroshock-induced seizures at 300 mg/kg, ip after 4 hrs. Also noted: dose 300 mg/kg. It is filed as functional, organism-based. A digest of the protocol:
as §2

Adenosine receptor A2a (Homo sapiens, UniProt P29274), sequence (P29274 whole entry): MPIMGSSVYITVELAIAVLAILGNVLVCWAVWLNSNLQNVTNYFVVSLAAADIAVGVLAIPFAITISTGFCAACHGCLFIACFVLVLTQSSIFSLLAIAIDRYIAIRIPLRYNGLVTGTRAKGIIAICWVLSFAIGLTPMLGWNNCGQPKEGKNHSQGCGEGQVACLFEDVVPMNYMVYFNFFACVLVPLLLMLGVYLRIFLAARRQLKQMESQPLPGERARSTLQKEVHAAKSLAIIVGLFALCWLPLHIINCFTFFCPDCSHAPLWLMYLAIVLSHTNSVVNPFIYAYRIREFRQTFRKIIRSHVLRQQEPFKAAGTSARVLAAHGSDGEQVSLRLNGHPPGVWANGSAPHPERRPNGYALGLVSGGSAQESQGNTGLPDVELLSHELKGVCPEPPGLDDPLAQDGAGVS
Adenosine receptor A2a (Rattus norvegicus, UniProt P30543), sequence (P30543 whole entry): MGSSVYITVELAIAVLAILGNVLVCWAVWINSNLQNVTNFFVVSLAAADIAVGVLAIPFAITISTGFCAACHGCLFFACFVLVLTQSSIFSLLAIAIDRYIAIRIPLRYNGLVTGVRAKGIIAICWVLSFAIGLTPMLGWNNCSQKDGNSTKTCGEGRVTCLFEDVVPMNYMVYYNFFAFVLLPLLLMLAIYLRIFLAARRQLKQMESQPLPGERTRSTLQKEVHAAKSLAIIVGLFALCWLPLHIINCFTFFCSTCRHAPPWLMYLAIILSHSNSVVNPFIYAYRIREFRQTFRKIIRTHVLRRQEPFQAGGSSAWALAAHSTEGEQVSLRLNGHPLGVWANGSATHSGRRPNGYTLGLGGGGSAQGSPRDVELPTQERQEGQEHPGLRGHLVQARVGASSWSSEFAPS

For `Cn1c(=O)c2c(nc3n2CCCN3CCC2=CCCCC2)n(C)c1=O`, the inhibition constant (Ki) (in general, the equilibrium dissociation constant of an inhibitor or competing ligand from its target) was over 10 µM at Adenosine receptor A2b; 0.5 µM at Adenosine receptor A2a [1]; 6.9 µM on Adenosine receptor A1 [3]; 0.933 µM on Adenosine receptor A2a [4]; 14.7 µM on Adenosine receptor A1 [15]; over 10 µM at Adenosine receptor A3. For the same molecule, the outcome in the data set on Mus musculus [2], in the data set on Mus musculus [7], in the data set on Mus musculus [9], with Mus musculus [10], with Mus musculus [16] and in the data set with Mus musculus [18] was inactive. In addition, the outcome in the data set on Mus musculus [19] and in the data set on Mus musculus [20] was inactive. In addition, the figures for the inhibition in [5] and in data set [12] were 6% and 23%, respectively. For the same molecule, the figures for the Ratio Ki with CHO [6], with CHO [8] and in the data set filed under Rattus norvegicus were 2, 2 and 44, respectively. Also, the Activity result in the data set with Mus musculus [11], with Mus musculus [13], with Mus musculus [14] and in the data set with Mus musculus [17] was “Non-toxic” throughout.
